Data reported in publication PMC3286832 (Nature Communications, 2011).
Where a chain is given by its changes, count along the chain named. Names may count otherwise.

B1: MPP8 W80A: cage mutant of MPP8 chromodomain, Trp80 to alanine (protein)
chain: MEQVAEGARVTAVPVSAADSTEELAEVEEGVGVVGEDNDAAARGAEAFGDSEEDGEDVFEVEKILDMKTEGGKVLYKVRAKGYTSDDDTWEPEIHLEDCKEVLLEFRKKIAENKAKAVRKDIQRLSLNNDIFEANSDSDQQSETKEDTSPKKKKKKLRQREEKSPDDLKKKKAKAGKLKDKSKPDLESSLESLVFDLRTKKRISEAKEELKESKKPKKDEVKETKELKKVKKGEIRDLKTKTREDPKENRKTKKEKFVESQVESESSVLNDSPFPEDDSEGLHSDSREEKQNTKSARERAGQDMGLEHGFEKPLDSAMSAEEDTDVRGRRKKKTPRKAEDTRENRKLENKNAFLEKKTVPKKQRNQDRSKSAAELEKLMPVSAQTPKGRRLSGEERGLWSTDSAEEDKETKRNESKEKYQKRHDSDKEEKGRKEPKGLKTLKEIRNAFDLFKLTPEEKNDVSENNRKREEIPLDFKTIDDHKTKENKQSLKERRNTRDETDTWAYIAAEGDQEVLDSVCQADENSDGRQQILSLGMDLQLEWMKLEDFQKHLDGKDENFAATDAIPSNVLRDAVKNGDYITVKVALNSNEEYNLDQEDSSGMTLVMLAAAGGQDDLLRLLITKGAKVNGRQKNGTTALIHAAEKNFLTTVAILLEAGAFVNVQQSNGETALMKACKRGNSDIVRLVIECGADCNILSKHQNSALHFAKQSNNVLVYDLLKNHLETLSRVAEETIKDYFEARLALLEPVFPIACHRLCEGPDFSTDFNYKPPQNIPEGSGILLFIFHANFLGKEVIARLCGPCSVQAVVLNDKFQLPVFLDSHFVYSFSPVAGPNKLFIRLTEAPSAKVKLLIGAYRVQLQ
modifications: left off: Flag, end not stated, kept
B2: G9a double mutant (Y1067V/Y1154F): G9a double mutant coexpressed with hDNMT3A (protein, UniProt Q96KQ7 2-1210, looked up, variant Y1067V Y1154F)
Histone-lysine …: AAAAGAAAAAAAEGEAPAEMGALLLEKETRGATERVHGSLGDTPRSEETLPKATPDSLEPAGPSSPASVTVTVGDEGADTPVGATPLIGDESENLEGDGDLRGGRILLGHATKSFPSSPSKGGSCPSRAKMSMTGAGKSPPSVQSLAMRLLSMPGAQGAAAAGSEPPPATTSPEGQPKVHRARKTMSKPGNGQPPVPEKRPPEIQHFRMSDDVHSLGKVTSDLAKRRKLNSGGGLSEELGSARRSGEVTLTKGDPGSLEEWETVVGDDFSLYYDSYSVDERVDSDSKSEVEALTEQLSEEEEEEEEEEEEEEEEEEEEEEEEDEESGNQSDRSGSSGRRKAKKKWRKDSPWVKPSRKRRKREPPRAKEPRGVNGVGSSGPSEYMEVPLGSLELPSEGTLSPNHAGVSNDTSSLETERGFEELPLCSCRMEAPKIDRISERAGHKCMATESVDGELSGCNAAILKRETMRPSSRVALMVLCETHRARMVKHHCCPGCGYFCTAGTFLECHPDFRVAHRFHKACVSQLNGMVFCPHCGEDASEAQEVTIPRGDGVTPPAGTAAPAPPPLSQDVPGRADTSQPSARMRGHGEPRRPPCDPLADTIDSSGPSLTLPNGGCLSAVGLPLGPGREALEKALVIQESERRKKLRFHPRQLYLSVKQGELQKVILMLLDNLDPNFQSDQQSKRTPLHAAAQKGSVEICHVLLQAGANINAVDKQQRTPLMEAVVNNHLEVARYMVQRGGCVYSKEEDGSTCLHHAAKIGNLEMVSLLLSTGQVDVNAQDSGGWTPIIWAAEHKHIEVIRMLLTRGADVTLTDNEENICLHWASFTGSAAIAEVLLNARCDLHAVNYHGDTPLHIAARESYHDCVLLFLSRGANPELRNKEGDTAWDLTPERSDVWFALQLNRKLRLGVGNRAIRTEKIICRDVARGYENVPIPCVNGVDGEPCPEDYKYISENCETSTMNIDRNITHLQHCTCVDDCSSSNCLCGQLSIRCWYDKDGRLLQEFNKIEPPLIFECNQACSCWRNCKNRVVQSGIKVRLQLYRTAKMGWGVRALQTIPQGTFICEVVGELISDAEADVREDDSYLFDLDNKDGEVYCIDARYYGNISRFINHLCDPNIIPVRVFMLHQDLRFPRIAFFSSRDIRTGEELGFDFGDRFWDIKSKYFTCQCGSEKCKHSAEAIALEQSRLARLDPHPELLPELGSLPPVNT
B3: GLP–N: N-terminal fragment of GLP (residues 191–280) containing K205 (protein)
chain: LPAPGADVKVHRARKTMPKSVVGLHAASKDPREVREARDHKEPKEEINKNISDFGRQQLLPPFPSLHQSLPQNQCYMATTKSQTACLPFV
modifications: left off: GST, end not stated, kept
B4: GLP–N K205R: methylation deficient K205R mutant of GLP–N (protein, UniProt Q9H9B1 191-280, looked up, variant K205R)
chain: B3 chain with K15R
B5: GLP–N K205-methylated: GLP–N methylated in vitro at K205 (protein, UniProt Q9H9B1 191-280, looked up, fragment)
chain: B3 chain
modifications: K205 methylated

Columns and labels:
[1] = test system: hDNMT3A–MPP8 interaction in 293T cells; assay: Co-immunoprecipitation of hDNMT3A and MPP8 in 293T cells; type: cell-based, human; details: immunoprecipitation–western
In short: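 293T cells were transfected for 48 h with Myc-hDNMT3A constructs (WT or K47R; in one setup, co-expressed with HA–GLP in GLP stable-knockdown cells). IP used 1 μg anti-Myc with protein-G agarose and three washes in IPH containing 300 or 600 mM NaCl. Western used anti-Myc/MPP8; input was 1–2%.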

[2] = test system: MPP8–GLP interaction in 293T cells; assay: Co-immunoprecipitation of MPP8 and GLP in 293T cells; type: cell-based, human
In short: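 293T cells (parental, or MPP8 stable knockdown for the chromodomain W80A mutant) were cotransfected with Flag-MPP8 and HA-GLP (WT, K199R, K205R or K209R) for 48 h. Lysates were immunoprecipitated with 1 μg anti-HA or anti-Flag on protein-G agarose, washed with IPH containing 300 or 600 mM NaCl, and analysed by western blot. Input was 5%.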

[3] = test system: hDNMT3A K47 methylation in 293T cells; assay: Methylation in 293T cells; type: cell-based, human; details: coexpression in 293T cells, metabolic labelling with 3H-Met or western blot
In short: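 GLP stable knockdown 293T cells expressed Myc-hDNMT3A (WT or K47R), with or without Flag-GLP or G9a, for 36 h. Cells were starved 30 min in methionine-free medium with cycloheximide (100 μg ml−1) and chloramphenicol (40 μg ml−1), then labelled 4 h with 10 μCi ml−1 L-[methyl-3H]methionine. Myc-hDNMT3A was immunoprecipitated with anti-Myc, washed with 600 mM NaCl IPH buffer, and detected by autoradiography.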

GLP catalytic SET domain = GLP catalytic SET domain (Homo sapiens, UniProt Q9H9B1); assay: In vitro methylation assay with GLP catalytic SET domain; type: biochemical; details: [methyl-3H]AdoMet, SDS–PAGE and fluorography / autoradiogram
Sequence of GLP catalytic SET domain (Q9H9B1 1126-1243 limits assumed): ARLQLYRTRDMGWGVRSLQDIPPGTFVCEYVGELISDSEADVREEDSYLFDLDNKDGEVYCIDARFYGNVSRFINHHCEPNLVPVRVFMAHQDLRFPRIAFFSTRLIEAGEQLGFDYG
In short: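 E. coli-expressed hG9a or hGLP SET domain (1.6 μM) was incubated with 13.0 μM substrate (mDnmt3a N-terminal fragments or other GST-tagged proteins) and 2.8 μM [methyl-3H]AdoMet in 20 mM Tris–HCl pH 8.5 at 30 °C for 8 min. Products were resolved by SDS–PAGE and detected by fluorography/autoradiography.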

MPP8 = assay: In vitro GST pull-down of GLP–N with in vitro translated MPP8; type: binding; details: GST–GLP–N (residues 191–280), in vitro translated 35S–MPP8, autoradiography
In short: (§1)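 GST–hGLP–N (residues 191–280, WT or K205R; 3 μg) was premethylated with 3 μg 6xHis–hGLP–SET (residues 955–1,298) and 1.5 mM AdoMet at 30 °C for 2 h. It was immobilised on glutathione agarose (4 °C, 1 h, 1 M NaCl buffer) and washed. Beads were incubated with in vitro translated 35S-labelled full-length MPP8 (WT or W80A) at 4 °C for 2 h, washed with 300 mM NaCl binding buffer, and analysed by SDS–PAGE autoradiography. Input was 5%.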

MPP8–W80A = assay: GST pull-down of GLP–N with MPP8-W80A; type: binding; details: in vitro translated 35S–MPP8–W80A
In short: as §1

| Molecule | methylation by GLP (GLP catalytic SET domain) | interaction with MPP8 in GST pull-down (MPP8) | interaction with MPP8–W80A in GST pull-down (MPP8–W80A) | further results |
| --- | --- | --- | --- | --- |
| B1 | – | – | – | interaction of hDNMT3A with MPP8 in cells [1]: abrogate binding to hDNMT3a; MPP8–GLP interaction in cells [2]: abrogates MPP8–GLP interaction in cells |
| B2 | – | – | – | methylation of hDNMT3A in cells [3]: failed to methylate K47 |
| B3 | is methylated in vitro by recombinant GLP–SET domain | a robust direct interaction between GLP–N and MPP8 was observed only when K205 methylation occurs | no interaction was observed | – |
| B4 | completely abolishes this GLP-catalyzed methylation | completely lost the interaction with MPP8 | no interaction was observed | – |
| B5 | – | – | no interaction was observed | – |
